Measured values published in article PMC8892090 (Bioactive Materials, 2021).

Experiments:
[1] = Critical aggregation concentration with fluorescence probe ANS; type: physicochemical; details: fluorescence probe ANS (Fig. S8)
[2] = ThT and ANS fluorescent probe assay of β-sheet formation; type: physicochemical; details: compared with M1 and M2 group (Fig. S10)
[3] = Circular dichroism spectroscopy; type: physicochemical; details: 10 μM, deionized water, room temperature (Fig. 2c)
In short: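 Samples at 10 μM were scanned on a CD spectrometer at room temperature. Scan speed was 1200 nm min⁻¹ at 1 nm resolution, and the solution background was subtracted to correct spectra. Three independent repeats.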

[4] = Transmission electron microscopy of self-assembled nanofibers; type: physicochemical; details: 50 μM in acetonitrile: H2O = 2:3 mixed solution for 1 week (Fig. 2e, S11)
In short: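 Samples were dissolved in acetonitrile:H₂O 2:3 and stored 7 d to self-assemble fully. Then 10 μL was placed on carbon-coated copper grids and the excess blotted with filter paper after 5 min before TEM. Three independent repeats.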

MMP-2 = target: T1, MMP-2 (Homo sapiens, UniProt P08253); assay: MMP-2 enzyme responsiveness; type: biochemical; details: incubated with MMP-2, new peaks for SSGGPLG and R-M1 (Fig. S7)
T1 sequence (P08253 110-660): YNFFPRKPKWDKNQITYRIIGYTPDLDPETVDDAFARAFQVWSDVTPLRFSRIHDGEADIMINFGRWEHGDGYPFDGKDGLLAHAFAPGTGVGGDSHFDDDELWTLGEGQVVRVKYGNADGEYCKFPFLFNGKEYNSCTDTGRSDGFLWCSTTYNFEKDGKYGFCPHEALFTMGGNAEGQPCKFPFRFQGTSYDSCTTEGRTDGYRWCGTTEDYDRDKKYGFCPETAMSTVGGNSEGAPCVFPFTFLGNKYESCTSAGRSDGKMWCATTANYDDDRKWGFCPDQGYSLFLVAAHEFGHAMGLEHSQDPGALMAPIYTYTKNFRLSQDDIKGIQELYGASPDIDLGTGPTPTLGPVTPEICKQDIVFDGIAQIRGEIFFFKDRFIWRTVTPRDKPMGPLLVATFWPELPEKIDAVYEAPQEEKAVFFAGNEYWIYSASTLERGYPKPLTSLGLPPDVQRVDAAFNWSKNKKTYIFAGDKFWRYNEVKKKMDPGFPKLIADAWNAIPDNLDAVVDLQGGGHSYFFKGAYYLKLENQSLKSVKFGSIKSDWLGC

786-O cells [5] = assay: In vitro photostability under NIR laser irradiation; type: cell-based; details: for photobleaching of Cy: 20 μM, co-incubated with 786-O cells 4 h at 37 °C, NIR laser irradiation for 40 min (up to 3.60 kJ/cm^2), IVIS
In short: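 786-O cells were seeded at 5 × 10³ per well and allowed to adhere overnight. They were incubated with test compound (20 μM) for 4 h at 37 °C to allow self-assembly. Cells were then irradiated with a near-infrared laser, with fluorescence recorded at 0–40 min in 5 min steps. Three independent repeats.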

786-O cells [6] = assay: Cellular imaging; type: cell-based; details: 20 μM, 15 min, 37 °C (Fig. 3e, S14)
In short: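 Integrin αvβ3-overexpressing 786-O cells were seeded at 2 × 10⁵ cells on confocal dishes and allowed to adhere overnight. They were then exposed to test compound at 20 μM for 15 min. For time-dependent monitoring, cells were washed with PBS and the medium replaced. Imaging used a 40× objective, with fluorescence intensity quantified from images. Three independent repeats.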

786-O cells [7] = assay: Cytotoxicity assay; type: cell-based; details: 24 h, series of concentrations, DMSO less than 1% (Fig. 3j)
In short: (§1)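 Cells were seeded at 5 × 10³ per well in 96-well plates and allowed to adhere overnight. Test compound was serially diluted from a concentrated DMSO stock, keeping final DMSO below 1%, and incubated 24 h. Viability (%) = (As − Ab)/(Ac − Ab) × 100, using sample, blank and control wells. Three independent repeats.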

HepG2 cells = assay: Cytotoxicity assay; type: cell-based; details: 24 h, series of concentrations, DMSO less than 1%, mean ± SD n = 3 (Fig. S16)
In short: as §1

[8] = test system: 786-O (Renal Cell Carcinoma, RCC) xenograft mice; assay: In vivo fluorescence imaging and biodistribution, 786-O xenograft
In short: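 Mice received 5 × 10⁶ 786-O cells in PBS subcutaneously in the right hind. At tumour volumes of about 200 mm³, test compound (200 μM, 200 μL) was given intravenously. Whole-body NIR fluorescence was imaged on a Maestro IVIS at 1, 2, 4, 8, 12, 24, 48 and 72 h. Tumour, heart, liver, spleen, lung and kidney were imaged ex vivo at 24 h, and tumour tissue was examined by Bio-TEM. n = 3.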

healthy mice = type: in vivo; details: 200 μL, n = 4
[9] = 200 μM, 1 d, 7 d and 14 d post-injection

Row | Substance | critical aggregation concentration (CAC) to form nanofibers [1] [µM] | fluorescence intensity of ThT and ANS probes (β-sheet formation) [2] | secondary structure by CD spectrum [3] | diameter of self-assembled nanofibers (TEM) [4] [nm] | HPLC peak of intact M1 after incubation with MMP-2 (MMP-2) | photobleaching of Cy (786-O cells [5]) [%] | decrease of photodegradation rate of Cy versus M2 (786-O cells [5]; same as photobleaching test, M1 against M2) [%] | cellular distribution by confocal imaging (786-O cells [6]) | impact on cell viability of 786-O (786-O cells [7]) | impact on cell viability of HepG2 (HepG2 cells) | nanofibrous structures on tumor cells (Bio-TEM) ([8]; after administration of M1 200 μM, 200 μL (Fig. 4e)) | fluorescence at the tumor site within 1 h, M1 versus M2 ([8]; intravenous, 200 μM, 200 μL, n = 3) | liver function index (ALT, AST, ALP, TP, ALB, GLOB) versus PBS (healthy mice; [9]) | renal function indicators (BUN, CRE) versus PBS (healthy mice; [9]) | histology (H&E) of major organs versus PBS (healthy mice; intravenous 200 μM, 1 d post-injection) | course of fluorescence at the tumor site ([8]; 786-O xenograft, intravenous, 200 μM, 200 μL, imaged 1-72 h, n = 3)
1 | YLGKLVFFGC(Cy)GRGD [R-M1] | 4.4 | obviously increased | β-sheet structure | 13.4 ± 3.1 |  |  |  |  |  |  |  |  |  |  |  | 
2 | SSGGPLGYLGKLVFFGC(Cy)GRGD [M1] |  |  | random coiled secondary structure |  | vanished | 55 | 26 | distributed on the membrane of 786-O cells | no impact | no impact | clearly observed | approximately identical fluorescence | no noticeable difference | no noticeable difference | no histological differences | 
3 | SSGGPGLGYLKLVFFGC(Cy)GRGD [M2] |  |  | random coiled secondary structure |  |  | 81 |  |  | no impact | no impact |  |  |  |  |  | quickly decreased after 4 h and nearly vanished at 72 h
